From ChEMBL document CHEMBL4261600 (Eur J Med Chem, 2018)

Key:
[1] = Half life in Sprague-Dawley rat at 20 mg/kg, po by LC-MS/MS analysis; type: ADME, organism-based; details: in vivo
[2] = Half life in beagle dog at 2 mg/kg, iv by LC-MS/MS analysis; type: ADME, organism-based, Canis lupus familiaris; details: in vivo
[3] = Cmax in Sprague-Dawley rat at 3 mg/kg, iv by LC-MS/MS analysis; type: ADME, organism-based; design: dose 3 mg/kg, route intravenous; details: in vivo
[4] = tested on: Canis familiaris; assay: AUC (0 to infinity) in beagle dog at 2 mg/kg, iv by LC-MS/MS analysis; type: ADME, organism-based, Canis lupus familiaris; design: dose 2 mg/kg, route intravenous, time infinity; details: in vivo
Outline: (§1)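 Non-compartmental PK. Male SD rats 190-210 g, mice and beagle dogs acclimatized one week, fasted 12 h with water, split into iv and po groups (mice 48, rats 6, dogs 6). iv 3/3/2 mg/kg (mice/rats/dogs); po 10/20/10 mg/kg; vehicle DMSO in 5% glucose water. Blood at 2 or 5 to 720 min; plasma protein-precipitated with methanol, caffeine internal standard, LC-MS/MS.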

[5] = tested on: Canis familiaris; assay: AUC (0 to infinity) in beagle dog at 10 mg/kg, po by LC-MS/MS analysis; type: ADME, organism-based, Canis lupus familiaris; design: dose 10 mg/kg, time infinity, route oral; details: in vivo; outline: as §1
[6] = MRT (0 to t) in mouse at 10 mg/kg, po by LC-MS/MS analysis; type: ADME, organism-based; details: in vivo
[7] = MRT (0 to t) in beagle dog at 2 mg/kg, iv by LC-MS/MS analysis; type: ADME, organism-based, Canis lupus familiaris; details: in vivo
[8] = tested on: Tyrosine-protein kinase ABL1 (Homo sapiens), P00519 [Y253F]; assay: Binding affinity to human phosphorylated ABL1 Y253F mutant (S229 to K512 residues) expressed in mammalian expression system assessed as remaining unbound target protein level at 1000 nM by Kinomescan method relative to control
Outline: (§2)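 Single-point competition binding screen across a panel of 468 kinases and mutants, with the inhibitor at 1 μM. Binding is read out as percent of a DMSO control, and targets below 1 percent control were classed as strong binders.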

[9] = molecular target: Cyclin-dependent kinase 13 (Homo sapiens) (UniProt Q14004); assay: Binding affinity to wild-type human partial length CDC2L5 (H675 to S1054 residues) expressed in mammalian expression system assessed as remaining unbound target protein level at 1000 nM by Kinomescan method relative to control
Sequence of Cyclin-dependent kinase 13 (Homo sapiens) (Q14004 whole entry, looked up, the tested form may be a part): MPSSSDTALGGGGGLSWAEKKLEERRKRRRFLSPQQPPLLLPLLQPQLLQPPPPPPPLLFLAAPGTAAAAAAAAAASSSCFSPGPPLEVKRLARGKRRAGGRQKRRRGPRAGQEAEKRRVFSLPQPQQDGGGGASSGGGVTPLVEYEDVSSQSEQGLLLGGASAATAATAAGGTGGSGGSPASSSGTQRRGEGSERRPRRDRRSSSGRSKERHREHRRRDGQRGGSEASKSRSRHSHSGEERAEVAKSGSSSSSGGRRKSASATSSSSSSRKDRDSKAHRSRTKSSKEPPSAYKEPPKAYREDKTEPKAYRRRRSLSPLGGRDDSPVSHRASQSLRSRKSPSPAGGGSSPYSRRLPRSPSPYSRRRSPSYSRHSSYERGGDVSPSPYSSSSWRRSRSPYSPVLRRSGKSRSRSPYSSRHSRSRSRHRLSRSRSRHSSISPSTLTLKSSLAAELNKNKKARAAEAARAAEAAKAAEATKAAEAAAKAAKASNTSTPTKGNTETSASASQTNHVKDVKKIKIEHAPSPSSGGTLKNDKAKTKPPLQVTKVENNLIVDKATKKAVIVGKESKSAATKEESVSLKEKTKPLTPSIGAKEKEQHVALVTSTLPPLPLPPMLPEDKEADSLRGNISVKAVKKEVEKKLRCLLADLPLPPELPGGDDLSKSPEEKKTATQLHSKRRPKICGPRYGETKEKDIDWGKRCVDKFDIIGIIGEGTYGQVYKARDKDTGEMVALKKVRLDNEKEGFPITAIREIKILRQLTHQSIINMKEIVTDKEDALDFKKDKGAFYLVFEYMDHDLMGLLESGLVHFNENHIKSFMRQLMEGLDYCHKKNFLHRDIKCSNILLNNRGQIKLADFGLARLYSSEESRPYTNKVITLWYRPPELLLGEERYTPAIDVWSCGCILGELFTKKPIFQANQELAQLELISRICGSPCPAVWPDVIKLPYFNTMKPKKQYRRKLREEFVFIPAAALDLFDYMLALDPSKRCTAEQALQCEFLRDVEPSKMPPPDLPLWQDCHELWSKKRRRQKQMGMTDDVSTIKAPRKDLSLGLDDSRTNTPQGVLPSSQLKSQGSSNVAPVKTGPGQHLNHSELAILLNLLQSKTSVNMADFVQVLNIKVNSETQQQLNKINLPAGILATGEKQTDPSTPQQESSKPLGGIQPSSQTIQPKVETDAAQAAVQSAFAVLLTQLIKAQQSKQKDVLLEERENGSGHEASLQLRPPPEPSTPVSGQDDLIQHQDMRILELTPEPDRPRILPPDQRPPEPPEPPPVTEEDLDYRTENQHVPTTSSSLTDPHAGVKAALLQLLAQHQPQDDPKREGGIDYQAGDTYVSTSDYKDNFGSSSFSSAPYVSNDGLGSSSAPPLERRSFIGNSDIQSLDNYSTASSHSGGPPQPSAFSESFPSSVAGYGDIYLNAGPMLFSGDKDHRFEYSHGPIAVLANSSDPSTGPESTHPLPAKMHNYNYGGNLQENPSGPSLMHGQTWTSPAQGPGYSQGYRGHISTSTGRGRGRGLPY
Outline: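 KINOMEscan competition binding profile across a panel of 468 kinases and mutants, with the inhibitor tested at a single concentration of 1 μM. Binding is reported as percent of control, meaning signal relative to a DMSO control.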

[10] = molecular target: Cyclin-dependent kinase 5 (Homo sapiens) (UniProt Q00535); assay: Binding affinity to wild-type human full length CDK5 (M1 to P292 residues) expressed in bacterial expression system assessed as remaining unbound target protein level at 1000 nM by Kinomescan method relative to control
Sequence of Cyclin-dependent kinase 5 (Homo sapiens) (Q00535 whole entry, looked up, the tested form may be a part): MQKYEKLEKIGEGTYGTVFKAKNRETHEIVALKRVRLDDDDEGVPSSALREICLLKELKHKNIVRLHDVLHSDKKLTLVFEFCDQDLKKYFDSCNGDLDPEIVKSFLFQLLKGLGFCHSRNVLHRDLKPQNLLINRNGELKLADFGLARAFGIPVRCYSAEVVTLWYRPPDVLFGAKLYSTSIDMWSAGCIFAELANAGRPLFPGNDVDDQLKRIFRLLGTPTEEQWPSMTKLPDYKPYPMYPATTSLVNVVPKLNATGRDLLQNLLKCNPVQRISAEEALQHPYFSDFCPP
Outline: (§3)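 KINOMEscan competitive binding profile at 1 μM inhibitor. Remaining target binding reported as percent of DMSO control.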

[11] = molecular target: Cyclin-dependent kinase 9 (Homo sapiens, UniProt P50750); assay: Binding affinity to wild-type human full length CDK9 (M1 to F372 residues) expressed in bacterial expression system assessed as remaining unbound target protein level at 1000 nM by Kinomescan method relative to control
Sequence of Cyclin-dependent kinase 9 (P50750 whole entry, the tested form may be a part): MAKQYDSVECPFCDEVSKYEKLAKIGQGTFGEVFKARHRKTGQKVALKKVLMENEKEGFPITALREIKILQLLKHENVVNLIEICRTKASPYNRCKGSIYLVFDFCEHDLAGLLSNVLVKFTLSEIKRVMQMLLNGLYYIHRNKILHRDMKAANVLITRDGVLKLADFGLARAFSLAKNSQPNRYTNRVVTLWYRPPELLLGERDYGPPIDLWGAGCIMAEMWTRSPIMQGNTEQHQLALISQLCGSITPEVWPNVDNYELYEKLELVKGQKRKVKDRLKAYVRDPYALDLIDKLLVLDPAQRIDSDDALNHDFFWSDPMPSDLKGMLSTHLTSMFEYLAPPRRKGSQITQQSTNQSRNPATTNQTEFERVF
Outline: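 KINOMEscan competition binding panel run at 1 μM inhibitor; binding reported as percent of DMSO control (remaining target bound versus vehicle).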

[12] = molecular target: Dual specificity protein kinase CLK1 (Homo sapiens) (UniProt P49759); assay: Binding affinity to wild-type human full length CLK1 (M1 to I484 residues) expressed in bacterial expression system assessed as remaining unbound target protein level at 1000 nM by Kinomescan method relative to control; outline: as §3
[13] = molecular target: Eukaryotic translation initiation factor 2-alpha kinase 1 (Homo sapiens) (UniProt Q9BQI3); assay: Binding affinity to wild-type human partial length EIF2AK1 (Q147 to E603 residues) expressed in mammalian expression system assessed as remaining unbound target protein level at 1000 nM by Kinomescan method relative to control
[14] = molecular target: Mitogen-activated protein kinase 6 (Homo sapiens) (UniProt Q16659); assay: Binding affinity to wild-type human partial length ERK3 (M1 to P413 residues) expressed in bacterial expression system assessed as remaining unbound target protein level at 1000 nM by Kinomescan method relative to control
Sequence of Mitogen-activated protein kinase 6 (Homo sapiens) (Q16659 whole entry, the tested form may be a part): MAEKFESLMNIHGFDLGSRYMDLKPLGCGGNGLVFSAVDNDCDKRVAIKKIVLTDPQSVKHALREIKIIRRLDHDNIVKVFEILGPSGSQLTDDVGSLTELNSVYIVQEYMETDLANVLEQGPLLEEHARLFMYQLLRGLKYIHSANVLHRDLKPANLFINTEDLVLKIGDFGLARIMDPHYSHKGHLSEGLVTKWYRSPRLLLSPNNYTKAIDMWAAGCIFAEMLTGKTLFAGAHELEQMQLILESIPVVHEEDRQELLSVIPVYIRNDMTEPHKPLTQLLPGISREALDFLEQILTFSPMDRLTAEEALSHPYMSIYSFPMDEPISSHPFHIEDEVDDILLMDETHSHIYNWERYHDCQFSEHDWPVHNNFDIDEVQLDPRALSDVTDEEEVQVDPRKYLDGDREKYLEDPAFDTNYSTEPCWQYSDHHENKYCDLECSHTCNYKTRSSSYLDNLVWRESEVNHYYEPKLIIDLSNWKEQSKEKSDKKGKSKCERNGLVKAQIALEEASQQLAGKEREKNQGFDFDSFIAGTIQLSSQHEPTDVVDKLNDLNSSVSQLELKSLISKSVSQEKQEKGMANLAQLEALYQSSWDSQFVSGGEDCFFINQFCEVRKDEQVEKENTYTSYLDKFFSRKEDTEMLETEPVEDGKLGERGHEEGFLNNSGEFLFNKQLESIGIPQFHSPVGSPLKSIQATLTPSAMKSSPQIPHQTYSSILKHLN

[15] = molecular target: Serine/threonine-protein kinase/endoribonuclease IRE1 (Homo sapiens) (UniProt O75460); assay: Binding affinity to wild-type human partial length ERN1 (S551 to E852 residues) expressed in mammalian expression system assessed as remaining unbound target protein level at 1000 nM by Kinomescan method relative to control
Outline: (§4)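 KINOMEscan binding panel of 468 kinases/mutants. Inhibitor was tested at a single concentration of 1 μM. Binding is reported as percent of control, defined relative to a DMSO control.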

[16] = molecular target: Homeodomain-interacting protein kinase 4 (Homo sapiens) (UniProt Q8NE63); assay: Binding affinity to wild-type human partial length HIPK4 (M1 to V384 residues) expressed in bacterial expression system assessed as remaining unbound target protein level at 1000 nM by Kinomescan method relative to control; outline: as §4
[17] = molecular target: Inhibitor of nuclear factor kappa-B kinase subunit beta (Homo sapiens) (UniProt O14920); assay: Binding affinity to wild-type human full length IKK-beta (M1 to S756 residues) expressed in mammalian expression system assessed as remaining unbound target protein level at 1000 nM by Kinomescan method relative to control; outline: as §2
[18] = tested on: Mast/stem cell growth factor receptor Kit (Homo sapiens), P10721 [A829P]; assay: Binding affinity to human partial length KIT A829P mutant (I571 to D952 residues) expressed in mammalian expression system assessed as remaining unbound target protein level at 1000 nM by Kinomescan method relative to control
Outline: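 KINOMEscan competition-binding profiling across the panel of 468 kinases and mutants, with inhibitor tested at 1 μM. Binding is expressed as percent of control, with DMSO as the reference control.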

[19] = molecular target: Serine/threonine-protein kinase Nek4 (Homo sapiens) (UniProt P51957); assay: Binding affinity to wild-type human full length NEK4 (M1 to F841 residues) expressed in mammalian expression system assessed as remaining unbound target protein level at 1000 nM by Kinomescan method relative to control; outline: as §2
Sequence of Serine/threonine-protein kinase Nek4 (Homo sapiens) (P51957 whole entry, looked up, the tested form may be a part): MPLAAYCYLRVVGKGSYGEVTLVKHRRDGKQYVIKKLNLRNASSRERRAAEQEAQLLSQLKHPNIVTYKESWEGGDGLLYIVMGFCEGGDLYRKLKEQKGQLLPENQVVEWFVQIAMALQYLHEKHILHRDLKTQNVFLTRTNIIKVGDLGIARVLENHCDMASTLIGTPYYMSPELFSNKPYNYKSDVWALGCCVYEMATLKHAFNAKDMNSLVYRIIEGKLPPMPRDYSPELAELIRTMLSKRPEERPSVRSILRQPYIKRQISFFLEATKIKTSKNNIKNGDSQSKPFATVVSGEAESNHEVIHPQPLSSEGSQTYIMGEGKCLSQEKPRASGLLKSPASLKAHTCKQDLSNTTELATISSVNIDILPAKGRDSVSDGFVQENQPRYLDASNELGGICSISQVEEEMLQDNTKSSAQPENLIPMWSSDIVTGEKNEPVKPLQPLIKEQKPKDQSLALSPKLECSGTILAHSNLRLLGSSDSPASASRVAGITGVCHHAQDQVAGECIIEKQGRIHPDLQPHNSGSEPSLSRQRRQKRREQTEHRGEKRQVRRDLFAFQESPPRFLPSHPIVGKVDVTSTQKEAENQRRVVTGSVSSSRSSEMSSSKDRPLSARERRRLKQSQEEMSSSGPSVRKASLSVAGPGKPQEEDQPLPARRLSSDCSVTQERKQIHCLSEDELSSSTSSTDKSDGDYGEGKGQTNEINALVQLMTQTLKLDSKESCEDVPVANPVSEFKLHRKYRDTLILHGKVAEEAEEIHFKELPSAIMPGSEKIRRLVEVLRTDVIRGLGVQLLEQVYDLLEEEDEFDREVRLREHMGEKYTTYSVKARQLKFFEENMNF

[20] = molecular target: Serine/threonine-protein kinase PLK4 (Homo sapiens) (UniProt O00444); assay: Binding affinity to wild-type human partial length PLK4 (M1 to S273 residues) expressed in mammalian expression system assessed as remaining unbound target protein level at 1000 nM by Kinomescan method relative to control
Sequence of Serine/threonine-protein kinase PLK4 (Homo sapiens) (O00444 whole entry, the tested form may be a part): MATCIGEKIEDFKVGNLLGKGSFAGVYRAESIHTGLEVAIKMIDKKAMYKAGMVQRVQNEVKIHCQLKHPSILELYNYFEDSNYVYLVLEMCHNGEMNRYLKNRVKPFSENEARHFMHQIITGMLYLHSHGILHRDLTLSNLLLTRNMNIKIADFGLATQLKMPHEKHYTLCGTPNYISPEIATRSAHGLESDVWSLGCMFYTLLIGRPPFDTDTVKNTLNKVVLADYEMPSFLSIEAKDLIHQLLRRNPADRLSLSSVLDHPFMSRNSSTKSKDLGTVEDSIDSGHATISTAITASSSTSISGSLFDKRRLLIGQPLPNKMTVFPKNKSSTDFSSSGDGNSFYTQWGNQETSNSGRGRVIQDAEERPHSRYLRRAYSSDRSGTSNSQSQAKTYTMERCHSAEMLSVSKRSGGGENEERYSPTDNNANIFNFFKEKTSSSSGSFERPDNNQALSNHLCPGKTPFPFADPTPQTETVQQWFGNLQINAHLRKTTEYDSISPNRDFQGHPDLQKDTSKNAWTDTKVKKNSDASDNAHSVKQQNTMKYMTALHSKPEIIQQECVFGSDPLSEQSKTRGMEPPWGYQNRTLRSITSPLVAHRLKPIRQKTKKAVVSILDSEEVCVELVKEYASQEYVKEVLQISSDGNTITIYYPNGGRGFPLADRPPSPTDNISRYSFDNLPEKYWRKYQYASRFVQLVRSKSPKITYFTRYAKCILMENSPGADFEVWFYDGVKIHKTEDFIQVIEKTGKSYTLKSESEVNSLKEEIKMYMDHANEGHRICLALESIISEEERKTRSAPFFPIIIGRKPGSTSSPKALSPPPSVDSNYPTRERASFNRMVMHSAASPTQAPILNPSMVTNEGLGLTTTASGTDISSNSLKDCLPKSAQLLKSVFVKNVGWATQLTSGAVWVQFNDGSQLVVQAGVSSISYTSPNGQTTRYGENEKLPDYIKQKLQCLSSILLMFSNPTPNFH

[21] = molecular target: Serine/threonine-protein kinase 32C (Homo sapiens) (UniProt Q86UX6); assay: Binding affinity to wild-type human partial length YANK3 (M68 to G486 residues) expressed in bacterial expression system assessed as remaining unbound target protein level at 1000 nM by Kinomescan method relative to control
[22] = molecular target: CDK3/Cyclin E (Homo sapiens, UniProt Q00526); assay: Inhibition of recombinant GST-tagged human CDK3/cyclin E1; type: protein-complex assay
[23] = organism: Homo sapiens; assay: Selectivity ratio of IC50 for recombinant full length His-tagged human CDK7/cyclin H/MNAT1 to IC50 for recombinant full length His-tagged human CDK9/CyclinT1

COCCN[C@H]1CC[C@H](Nc2cc(-c3csc(NCC4(C#N)CCOCC4)n3)c(Cl)cn2)CC1
half-life [1]: 3.37 h | half-life [2]: 13.1 h | Cmax [3]: 1470 ng/mL | AUC [4]: 3121.69 ng·h/mL | AUC [5]: 16735.55 ng·h/mL | MRT last [6]: 3.24 h | MRT last [7]: 9.36 h | Activity [8]: 87% | Activity [9]: 13% | Activity [10]: 94% | Activity [11]: 0.9% | Activity [12]: 18% | Activity [13]: 97% | Activity [14]: 88% | Activity [15]: 61% | Activity [16]: 9.9% | Activity [17]: 90% | Activity [18]: 88% | Activity [19]: 98% | Activity [20]: 100% | Activity [21]: 90% | IC50 [22]: > 10 µM | Ratio IC50 [23]: > 1000
